Measurements published in ChEMBL document CHEMBL5532753, “Bipyraloxifene - a modified raloxifene vector against triple-negative breast cancer” (RSC Med Chem, 2024).
Activity calls are given as the source filed them. The calls are words filed in the database; no cut-off is given here.

What was measured:
MCF7 [1] = assay: Antiproliferative activity against human MCF7 cells assessed as reduction in cell viability by measuring total mitochondrial respiration incubated for 72 hrs by MTT assay; assay type: functional, cell-based; settings: MCF7, 72 h
Method in brief: (§1)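 Adherent tumour lines grown in HEPES-buffered RPMI-1640 with 10% heat-inactivated FCS, 2 mM L-glutamine, 0.01% sodium pyruvate, penicillin/streptomycin, 37 °C, 5% CO2. Seeding per well: MCF-7 7 × 10³, MDA-MB-231 4 × 10³, MDA-MB-361 6 × 10³, U251 2 × 10³. Cells seeded overnight, then exposed to a dose range for 72 h from 20 mM DMSO stocks diluted in medium. Washed, fixed, read by MTT or CV. IC50 given as mean ± SD of at least three independent experiments.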

MDA-MB-231 [2] = assay: Induction of autophagy in human MDA-MB-231 cells assessed as increase in granularity of the cellular cytoplasm at IC50 concentration incubated for 72 hrs by flow cytometric analysis
MDA-MB-231 [3] = assay: Antiproliferative activity against human MDA-MB-231 cells assessed as reduction in cell viability at IC50 concentration incubated for 72 hrs in presence of 3-MA by crystal violet staining based assay; assay type: functional
MDA-MB-231 [4] = assay: Antiproliferative activity against human MDA-MB-231 cells assessed as reduction in cell viability by measuring total mitochondrial respiration incubated for 72 hrs by MTT assay; assay type: functional, cell-based; settings: MDA-MB-231, 72 h; method in brief: as §1
MDA-MB-231 [5] = assay: Induction of autophagy in human MDA-MB-231 cells at IC50 concentration incubated for 72 hrs by acridine orange staining based flow cytometry analysis; assay type: functional, cell-based
MDA-MB-231 [6] = assay: Induction of apoptosis in human MDA-MB-231 cells assessed as late apoptotic cells at IC50 concentration incubated for 72 hrs by Annexin V/propidium iodide staining based flow cytometry analysis (reference value: 3.19 %); assay type: functional
MCF7 [7] = assay: Antiproliferative activity against human MCF7 cells assessed as reduction in cell viability by measuring number of adherent cells incubated for 72 hrs by crystal violet staining based assay; assay type: functional; settings: MCF7, 72 h; method in brief: as §1
U-251 [8] = assay: Antiproliferative activity against human U-251 cells assessed as reduction in cell viability by measuring number of adherent cells incubated for 72 hrs by crystal violet staining based assay; assay type: functional; settings: U-251, 72 h; method in brief: as §1
MDA-MB-231 [9] = assay: Induction of apoptosis in human MDA-MB-231 cells assessed as abnormal cell shape incubated for 72 hrs by propidium iodide staining based fluorescence microscopy analysis; assay type: functional
MDA-MB-231 [10] = assay: Induction of apoptosis in human MDA-MB-231 cells assessed as early apoptotic cells at IC50 concentration incubated for 72 hrs by Annexin V/propidium iodide staining based flow cytometry analysis (reference value: 0.72 %); assay type: functional
[11] = Cytotoxicity against mouse Peritoneal exudate cell assessed as reduction in cell viability by measuring total mitochondrial respiration incubated for 72 hrs by MTT assay; assay type: toxicity, cell-based; settings: peritoneal exudate cells
Method in brief: (§2)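 Mouse peritoneal exudate cells were exposed to a dose range for 72 h, and viability was read by MTT (mitochondrial respiration) or CV (adherent cells). Compounds came from 20 mM DMSO stocks diluted in medium. IC50 given as mean ± SD.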

MDA-MB-361 [12] = assay: Antiproliferative activity against human MDA-MB-361 cells assessed as reduction in cell viability by measuring total mitochondrial respiration incubated for 72 hrs by MTT assay; assay type: functional, cell-based; settings: MDA-MB-361, 72 h; method in brief: as §1
MDA-MB-231 [13] = assay: Induction of ROS production in human MDA-MB-231 cells assessed as oxidative burst incubated for 72 hrs by DHR staining based flow cytometry analysis; assay type: functional, cell-based
Method in brief: (§3)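 MDA-MB-231 cells were treated for 72 h, then pre-stained with 1 µM dihydrorhodamine 123 for 20 min at 37 °C. After PBS washing and trypsinisation, ROS/RNS were read by flow cytometry.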

[14] = Cytotoxicity against mouse Peritoneal exudate cell assessed as reduction in cell viability by measuring number of adherent cells incubated for 72 hrs by crystal violet staining based assay; assay type: toxicity; method in brief: as §2
MDA-MB-231 [15] = assay: Induction of apoptosis in human MDA-MB-231 cells assessed as abnormal cell size incubated for 72 hrs by propidium iodide staining based fluorescence microscopy analysis; assay type: functional
U-251 [16] = assay: Antiproliferative activity against human U-251 cells assessed as reduction in cell viability by measuring total mitochondrial respiration incubated for 72 hrs by MTT assay; assay type: functional, cell-based; settings: U-251, 72 h; method in brief: as §1
MDA-MB-231 [17] = assay: Induction of apoptosis in human MDA-MB-231 cells assessed as caspase activation incubated for 72 hrs by Apostat staining based flow cytometry analysis; assay type: functional, cell-based
MDA-MB-231 [18] = assay: Antiproliferative activity against human MDA-MB-231 cells assessed as reduction in cell viability at IC50 concentration incubated for 72 hrs in presence of chloroquine by crystal violet staining based assay; assay type: functional
MDA-MB-231 [19] = assay: Induction of apoptosis in human MDA-MB-231 cells assessed as chromatin condensation incubated for 72 hrs by propidium iodide staining based fluorescence microscopy analysis; assay type: functional, cell-based
MDA-MB-231 [20] = assay: Induction of apoptosis in human MDA-MB-231 cells assessed as increase in cell nuclei incubated for 72 hrs by propidium iodide staining based fluorescence microscopy analysis; assay type: functional
MDA-MB-231 [21] = assay: Antiproliferative activity against human MDA-MB-231 cells assessed as reduction in cell viability by measuring number of adherent cells incubated for 72 hrs by crystal violet staining based assay; assay type: functional; settings: MDA-MB-231, 72 h; method in brief: as §1
MDA-MB-231 [22] = assay: Induction of apoptosis in human MDA-MB-231 cells assessed as viable cells at IC50 concentration incubated for 72 hrs by Annexin V/propidium iodide staining based flow cytometry analysis (reference value: 95.0 %); assay type: functional
MDA-MB-231 [23] = assay: Induction of RNS production in human MDA-MB-231 cells assessed as oxidative burst incubated for 72 hrs by DHR staining based flow cytometry analysis; assay type: functional, cell-based; method in brief: as §3
MDA-MB-361 [24] = assay: Antiproliferative activity against human MDA-MB-361 cells assessed as reduction in cell viability by measuring number of adherent cells incubated for 72 hrs by crystal violet staining based assay; assay type: functional; settings: MDA-MB-361, 72 h; method in brief: as §1
MDA-MB-231 [25] = assay: Induction of apoptosis in human MDA-MB-231 cells assessed as necrotic cells at IC50 concentration incubated for 72 hrs by Annexin V/propidium iodide staining based flow cytometry analysis (reference value: 1.11 %); assay type: functional
[26] = Selectivity index, ratio of IC50 for cytotoxicity against mouse Peritoneal exudate cell assessed as reduction in cell viability by measuring number of adherent cells to IC50 for antiproliferative activity against human MDA-MB-231 cells assessed as reduction in cell viability by measuring number of adherent cells; assay type: toxicity, cell-based; settings: mouse peritoneal exudate cells versus human MDA-MB-231 cells, read-out: Ratio IC50
Method in brief: (§4)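 Selectivity index is the IC50 in normal mouse peritoneal exudate cells divided by the IC50 in MDA-MB-231. Both IC50s come from 72 h dose-range treatment, read by the same assay: CV (adherent cells) or MTT (mitochondrial respiration).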

[27] = Selectivity index, ratio of IC50 for cytotoxicity against mouse Peritoneal exudate cell assessed as reduction in cell viability by measuring total mitochondrial respiration to IC50 for antiproliferative activity against human MDA-MB-231 cells assessed as reduction in cell viability by measuring total mitochondrial respiration; assay type: toxicity, cell-based; settings: mouse peritoneal exudate cells versus human MDA-MB-231 cells, read-out: Ratio IC50; method in brief: as §4

Compound	IC50 (MCF7 [1]) [µM]	Activity (MDA-MB-231 [2])	Activity (MDA-MB-231 [3])	IC50 (MDA-MB-231 [4]) [µM]	Activity (MDA-MB-231 [5])	Activity (MDA-MB-231 [6]) [%]	IC50 (MCF7 [7]) [µM]	IC50 (U-251 [8]) [µM]	Activity (MDA-MB-231 [9])	Activity (MDA-MB-231 [10]) [%]	IC50 at 72 h [11] [µM]	IC50 (MDA-MB-361 [12]) [µM]	Activity (MDA-MB-231 [13])	IC50 at 72 h [14] [µM]	Activity (MDA-MB-231 [15])	IC50 (U-251 [16]) [µM]	Activity (MDA-MB-231 [17])	Activity (MDA-MB-231 [18])	Activity (MDA-MB-231 [19])	Activity (MDA-MB-231 [20])	further results
O=C(c1ccc(OCCN2CCCCC2)cc1)c1c(-c2ccc(O)cc2)sc2cc(O)ccc12 [RALOXIFENE]	16.8	Active	Active	19.1	Active	11.5	21.4	23.4	Active	20.6	18.3	22.2	Active	20.4	Active	19.2	Active	Active	Active	Active	IC50 (MDA-MB-231 [21]): 22 µM; Activity (MDA-MB-231 [22]): 67%; Activity (MDA-MB-231 [23]): Active; IC50 (MDA-MB-361 [24]): 38.9 µM; Activity (MDA-MB-231 [25]): 0.93%
COc1ccc(-c2sc3cc(OC)ccc3c2C(=O)c2ccc(OCc3ccnc(-c4ccccn4)c3)cc2)cc1	2.15	Active	Active	1.6	Active	23.3	2.4	2.6	Active	29.3	15.4	6.3	Active	18.9	Active	2.2	Active	Active	Active	Active	selectivity ratio [26]: 12.6; selectivity ratio [27]: 9.5; IC50 (MDA-MB-231 [21]): 1.5 µM; Activity (MDA-MB-231 [22]): 46.4%; Activity (MDA-MB-231 [23]): Active; IC50 (MDA-MB-361 [24]): > 100 µM; Activity (MDA-MB-231 [25]): 1.01%
